Experimental data reported in ChEMBL document CHEMBL1833840, “RGD mimetics containing phthalimidine fragment as novel ligands of fibrinogen receptor” (Bioorg Med Chem Lett, 2011).

Key:
[1] = target: Integrin alpha-IIb/beta-3 (Homo sapiens) (UniProt P08514); assay: Displacement of FITC-labeled fibrinogen from alphaIIbbeta3 in human platelets
Platelet = assay: Inhibition of ADP-induced platelet aggregation in human platelet rich plasma by Borns method; type: functional
Summary of the method: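 Human platelet-rich plasma stimulated with ADP, with aggregation followed by Born's method.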

Sequence of Integrin alpha-IIb/beta-3 (Homo sapiens) (P08514 whole entry, looked up): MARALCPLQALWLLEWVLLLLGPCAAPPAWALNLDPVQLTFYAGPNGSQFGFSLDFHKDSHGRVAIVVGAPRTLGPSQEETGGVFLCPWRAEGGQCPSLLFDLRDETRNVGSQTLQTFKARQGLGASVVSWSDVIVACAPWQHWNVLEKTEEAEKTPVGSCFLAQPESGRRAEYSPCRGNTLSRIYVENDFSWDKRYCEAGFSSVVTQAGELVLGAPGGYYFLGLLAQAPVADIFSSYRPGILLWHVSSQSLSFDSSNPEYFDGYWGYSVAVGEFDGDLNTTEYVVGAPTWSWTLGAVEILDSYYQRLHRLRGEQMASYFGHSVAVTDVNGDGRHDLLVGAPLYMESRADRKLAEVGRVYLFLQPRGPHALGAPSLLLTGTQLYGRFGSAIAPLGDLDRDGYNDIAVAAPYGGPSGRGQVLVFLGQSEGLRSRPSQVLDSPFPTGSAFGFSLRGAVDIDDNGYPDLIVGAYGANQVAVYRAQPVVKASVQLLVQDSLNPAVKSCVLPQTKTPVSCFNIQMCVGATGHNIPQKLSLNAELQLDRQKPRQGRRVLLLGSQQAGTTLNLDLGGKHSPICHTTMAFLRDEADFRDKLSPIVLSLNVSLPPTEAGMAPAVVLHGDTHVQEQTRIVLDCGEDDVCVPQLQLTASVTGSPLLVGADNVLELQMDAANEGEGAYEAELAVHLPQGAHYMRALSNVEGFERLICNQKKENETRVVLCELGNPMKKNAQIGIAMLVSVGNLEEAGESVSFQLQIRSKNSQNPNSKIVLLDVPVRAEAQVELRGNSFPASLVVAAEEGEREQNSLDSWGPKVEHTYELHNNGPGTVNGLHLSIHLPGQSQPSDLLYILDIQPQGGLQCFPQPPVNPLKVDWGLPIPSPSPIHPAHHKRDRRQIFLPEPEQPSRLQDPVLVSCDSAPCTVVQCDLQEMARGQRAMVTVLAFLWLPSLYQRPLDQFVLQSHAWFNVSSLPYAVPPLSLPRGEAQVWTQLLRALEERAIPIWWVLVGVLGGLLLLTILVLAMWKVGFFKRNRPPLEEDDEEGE

## CC(CC(=O)O)N1Cc2ccc(NC(=O)c3ccc4c(c3)CNCC4)cc2C1=O (racemic)
[1]
  IC50: 6.5 nM
Platelet
  IC50: 86 nM

## O=C(O)CN1Cc2ccc(NC(=O)CCCC3CCNCC3)cc2C1=O
Platelet
  IC50: 66000 nM

## O=C(O)CCN1Cc2ccc(NC(=O)c3ccc4c(c3)CNCC4)cc2C1=O
[1]
  IC50: 6.5 nM
Platelet
  IC50: 1100 nM

## O=C(O)CCCN1Cc2ccc(NC(=O)CCCC3CCNCC3)cc2C1=O
Platelet
  IC50: 51000 nM

## O=C(O)CCCN1Cc2ccc(NC(=O)c3ccc4c(c3)CNCC4)cc2C1=O
Platelet
  IC50: 330000 nM

## O=C(O)CCCN1Cc2ccc(NC(=O)c3ccc(C4CCNCC4)cc3)cc2C1=O
Platelet
  IC50: 410000 nM

## O=C(O)CN1Cc2ccc(NC(=O)c3ccc4c(c3)CNCC4)cc2C1=O
[1]
  IC50: 1200 nM
Platelet
  IC50: 120000 nM

## CC(CC(=O)O)N1Cc2ccc(NC(=O)c3ccc(N4CCNCC4)cc3)cc2C1=O (racemic)
[1]
  IC50: 37 nM
Platelet
  IC50: 3740 nM

## O=C(O)CCN1Cc2ccc(NC(=O)c3ccc(C4CCNCC4)cc3)cc2C1=O
[1]
  IC50: 6.8 nM
Platelet
  IC50: 9600 nM

## O=C(O)CCNC(=O)CCNC(=O)c1ccc2c(c1)CNCC2
[1]
  IC50: 22 nM
Platelet
  IC50: 1100 nM

## CC(CC(=O)O)N1Cc2ccc(NC(=O)c3ccc(C4CCNCC4)cc3)cc2C1=O (racemic)
Platelet
  IC50: 6200 nM

## O=C(O)CCN1Cc2ccc(NC(=O)c3ccc(N4CCNCC4)cc3)cc2C1=O
Platelet
  IC50: 540 nM

## O=C(O)CN1Cc2ccc(NC(=O)c3ccc(C4CCNCC4)cc3)cc2C1=O
[1]
  IC50: 270 nM
Platelet
  IC50: 24000 nM

## CC(CC(=O)O)N1Cc2ccc(NC(=O)CCCC3CCNCC3)cc2C1=O (racemic)
[1]
  IC50: 350 nM
Platelet
  IC50: 5400 nM

## O=C(O)CCN1Cc2ccc(NC(=O)CCCC3CCNCC3)cc2C1=O
[1]
  IC50: 5.5 nM
Platelet
  IC50: 5900 nM

## O=C(O)CCNC(=O)c1ccc2c(c1)C(=O)N(CCC1CCNCC1)C2
Platelet
  IC50: 25 nM

## N=C(N)c1ccc(C(=O)Nc2ccc3c(c2)CCN(CC(=O)O)C3)cc1
Platelet
  IC50: 90 nM

## Cc1ccc(S(=O)(=O)N[C@@H](CNC(=O)Cc2cn(CCCC3CCNCC3)c3ccccc23)C(=O)O)cc1
Platelet
  IC50: 4500 nM
